For assay [1], the system named is HL-60. Nature of the assay: In vitro inhibition of HL60 cell proliferation. In kind it is functional, cell-based. The settings on record: Homo sapiens.
For assay [2], the system named is SW 962. Nature of the assay: (§1) Percentage efficacy for Beta RARE transactivation in SW962 cells. Details: concentration or dose not given beside the values. Type of assay: functional, Homo sapiens. In outline: (§2)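 SW962 vulvar carcinoma cells (L15 medium, 10% FBS with <8 nM vitamin A) stably carrying RARE-tk-CAT reporter with endogenous receptors, treated 24 h in DMSO; CAT measured by ELISA, normalised to protein, triplicates; fold induction vs DMSO control. Efficacy = fold induction at highest concentration (10 µM) divided by that of 10 µM 9-cis-RA, ×100.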

The test system of assay [3] is HL-60. Nature of the assay: In vitro apoptotic activity in HL60 cells. In kind it is functional, cell-based. The settings on record: Homo sapiens. The essentials: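 HL60 cells (2 × 10^5 per well, RPMI 1640 + 10% FCS) given increasing drug concentrations for 48 h; apoptosis scored morphologically under fluorescence microscopy after acridine orange/ethidium bromide labelling (chromatin condensation, apoptotic bodies), also by propidium iodide hypotonic-citrate flow cytometry as pre-G0G1 events; AC50 = concentration giving apoptosis in 50% of cells.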

Assay [4] has as its system HL-60. In words: Effect on monocyte associated antigen CD14 expression in differentiating HL-60 cells. In kind it is functional, Homo sapiens. The essentials:
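HL60 cells (2 × 10^5) exposed to each retinoid for 6 days; differentiation scored by May Grunwald-Giemsa-stained cytospin morphology and two-colour direct immunofluorescence flow cytometry with FITC anti-human CD14 and PE anti-human CD11c mouse monoclonals, isotype antibodies as negative controls; value is % antigen-positive cells. Growth in RPMI 1640, 10% FCS, 37 °C, 5% CO2.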

Assay [5] concerns SW 962. Nature of the assay: Potency against beta RARE transactivation in SW962 cells. In kind it is functional, Homo sapiens. In outline:
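Stably transfected SW962 RARE-tk-CAT reporter line treated 24 h with 10^-9 to 10^-5 M compound in DMSO, DMSO vehicle control; CAT protein by ELISA normalised to extract protein, triplicate treatments averaged to give fold RARE induction; EC50, the concentration for half-maximal activation, read from dose–response curves.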

Assay [6] deals with K562. Nature of the assay: Apoptotic activity in retinoic acid resistant K562 cells. Type of assay: functional, cell-based. The settings on record: Homo sapiens. The essentials:
(§3)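 Cells were exposed to increasing drug concentrations for 48 h. Apoptosis was scored by fluorescence microscopy after acridine orange/ethidium bromide staining, with chromatin condensation and apoptotic bodies marking apoptotic cells and uniform ethidium staining marking necrosis. AC50 is the concentration inducing apoptosis in 50% of cells.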

For assay [7], the system named is HuT78. Nature of the assay: Apoptotic activity in retinoic acid resistant HUT78 cell lines. In kind it is functional, cell-based. The settings on record: Homo sapiens. The essentials:
as §3

Assay [8] deals with HuT78. In words: Inhibition of retinoic acid resistant HUT78 cell proliferation. Type of assay: functional, cell-based. The conditions noted are these: Homo sapiens. The essentials: (§4)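 Cells at 2 × 10^5 per well in 1 mL complete medium were exposed to increasing concentrations of each drug for 48 h. Viable cells were counted on a hemocytometer with trypan blue exclusion and expressed as percent of control proliferation. IC50 is the concentration giving 50% growth inhibition.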

Assay [9] deals with HL-60. Nature of the assay: Inhibition of retinoic acid resistant HL60R cell proliferation. The conditions noted are these: Homo sapiens. In kind it is functional, cell-based. The essentials: as §4
The test system of assay [10] is K562. Nature of the assay: Inhibition of retinoic acid resistant K562 cell proliferation. In kind it is functional, cell-based. The conditions noted are these: Homo sapiens. The essentials:
as §4

In assay [11] the test system is HL-60. In words: Apoptotic activity in retinoic acid resistant HL60R cells. The settings on record: Homo sapiens. In kind it is functional, cell-based. The essentials:
as §3

The test system of assay [12] is SW 962. The assay is described as §1. In kind it is functional, Homo sapiens. The essentials: as §2

The structures appear in SMILES notation. Bounds are passed on as bounds.

What is called IC50 is the point on the concentration scale where inhibition reaches its midpoint. The term AC50 denotes the concentration at which the activity in the assay is half-maximal. In the assay with HL-60 [1], `CC1(C)CCC(C)(C)c2cc(C3=NOC(c4ccc(C(=O)O)cc4)C3)ccc21` (configuration not stated) displayed an IC50 of 68 µM. This compound also returned an Efficacy in the assay on SW 962 [2] of 46.5%. Moreover, the AC50 with HL-60 [3] is greater than 100 µM. For the same compound, the Activity with HL-60 [4] is on record as 42.8%. The compound also registered a Potency with SW 962 [5] of 2.86 µM.
For the compound `CC1(C)CCC(C)(C)c2cc(-c3cc(-c4ccc(C(=O)O)cc4)no3)ccc21`, the AC50 in the assay with K562 [6] was found to be 4.8 µM; in the assay on HuT78 [7], 1.5 µM; in the assay on HL-60 [3] it was 5 µM; in the assay with HL-60 [11], 4.2 µM. Further, the IC50 was 1 µM in the assay with HL-60 [1], 0.8 µM in the assay with HuT78 [8], 1.4 µM with HL-60 [9] and 2.3 µM in the assay on K562 [10]. The Efficacy with SW 962 [2] was 97.6%. In addition, the Potency in the assay on SW 962 [5] is 10 µM.
As for `CC1(C)CCC(C)(C)c2cc(C3CC(c4ccc(C(=O)O)cc4)=NO3)ccc21` (configuration not stated), it took 75 µM to reach half-maximal inhibition with HL-60 [1] (IC50). The compound further displayed an Efficacy in the assay with SW 962 [2] of 26.3%. The AC50 in the assay with HL-60 [3] is greater than 100 µM. Also, the Activity in the assay on HL-60 [4] was found to be 32.5%. The Potency in the assay with SW 962 [5] was found to be 0.961 µM.
Take `CC1(C)CCC(C)(C)c2cc(CNc3ccc(C(=O)O)cc3)ccc21`: in the assay with HL-60 [1], the IC50 came out at 40 µM. The Efficacy with SW 962 [2] is 64.5%. Besides, half-maximal activity with HL-60 [3] (AC50) was put at 70 µM. In the assay on SW 962 [5], the Potency was determined as 0.671 µM.
On to `CC1(C)CCC(C)(C)c2cc(CNc3ccccc3C(=O)O)ccc21`, for which the IC50 with HL-60 [1] amounted to 49 µM. The compound also registered an AC50 in the assay on HL-60 [3] of 88 µM.
The corresponding values for `CC1(C)CCC(C)(C)c2cc(COc3ccc(C(=O)O)cc3)ccc21` are greater than 100 µM and greater than 100 µM.
On the same counts, the results for `CC1(C)CCC(C)(C)c2cc(CNc3cccc(C(=O)O)c3)ccc21` are 60 µM and 99 µM.
On the same counts, the results for `CN(Cc1ccc2c(c1)C(C)(C)CCC2(C)C)c1ccc(C(=O)O)cc1` are 58 µM and 95 µM.
Consider `CC1(C)CCC(C)(C)c2cc(-c3cc(-c4ccc(C(=O)O)cc4)on3)ccc21`, for which half-maximal inhibition in the assay on HL-60 [1] (IC50) was put at 80 µM. In the assay on SW 962 [2], this compound returned an Efficacy of 48%. Further, the half-maximal activity concentration (AC50) with HL-60 [3] was greater than 100 µM. Moreover, the Activity in the assay on HL-60 [4] was determined as 38.6%. Further, in the assay on SW 962 [5], the Potency was found to be 0.129 µM.
In turn, `CC1=C(/C=C/C(C)=C\C=C\C(C)=C\C(=O)O)C(C)(C)CCC1` [ALITRETINOIN] gave an Efficacy in the assay on SW 962 [12] of 100%. Moreover, in the assay with SW 962 [5], the Potency is 0.0169 µM.
In turn, `CC1=C(/C=C/C(C)=C/C=C/C(C)=C/C(=O)O)C(C)(C)CCC1` [TRETINOIN] displayed a concentration for half-maximal inhibition (IC50) in the assay on HL-60 [1] of 18 µM. This compound displayed a half-maximal activity concentration (AC50) with HL-60 [3] greater than 100 µM. This compound also yielded an Activity in the assay on HL-60 [4] of 0%.

Source of the values: ChEMBL document CHEMBL1134528, “Heterocycle-containing retinoids. Discovery of a novel isoxazole arotinoid possessing potent apoptotic activity in multidrug and drug-induced apoptosis-resistant cells” (J Med Chem, 2001).
